Experimental findings from ChEMBL document CHEMBL5661984, “Allosteric ligands for the pharmacologically dark receptors GPR68 and GPR65” (Nature, 2015) are described below.

Series [1] can be described thus: Positive allosteric modulator activity at GPR68 E160K mutant transfected in human HEK293T cells assessed as proton-mediated calcium release at 10 uM incubated for 10 mins by Fluo-4 Direct calcium dye based FLIPR assay (reference value: 6.79 +/- 0.02). The settings on record: HEK-293T. It is filed as cell-based.
Series [2] is described as follows: Positive allosteric modulator activity at GPR68 R189M mutant transfected in human HEK293T cells assessed as proton-mediated calcium release at 10 uM incubated for 10 mins by Fluo-4 Direct calcium dye based FLIPR assay (reference value: 6.77 +/- 0.01). It is filed as cell-based. The settings on record: HEK-293T.
Series [3] in a line: Positive allosteric modulator activity at GPR68 H269F mutant transfected in human HEK293T cells assessed as proton-mediated calcium release at 10 uM incubated for 10 mins by Fluo-4 Direct calcium dye based FLIPR assay (reference value: 6.44 +/- 0.02). It is filed as cell-based. To be noted: HEK-293T.
A short description of series [4]: Positive allosteric modulator activity at GPR68 E160K mutant expressed in human HEK293T cells assessed as cAMP production in presence of H+ proton by Split-luciferase based luminescence counter analysis (reference value: 24.6+/-2.7 %). To be noted: HEK-293T, condition central nervous system disease. The procedure, abridged:
(§1)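 Proton concentration-response of GPR68 (wild type or E160A/K/Q, R189L/M, H269F mutants) in transiently transfected HEK293-T cells. Read-out: GloSensor cAMP, with luciferin loading 90 min at 37°C at pH 8.4. Run with and without increasing modulator concentrations; 20 min at room temperature before luminescence. Proton KA fixed to the proton EC50 without modulator. KB, τA, α, β fitted globally with an operational allosteric model. n=4.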
For orientation: Cyclic AMP is a second messenger, typically raised through Gs and lowered through Gi signalling.

A short description of series [5]: Positive allosteric modulator activity at GPR68 H269F mutant expressed in human HEK293T cells assessed as cAMP production in presence of H+ proton by Split-luciferase based luminescence counter analysis (reference value: 17.7+/-0.8 %). The settings on record: HEK-293T, condition central nervous system disease. The procedure, abridged: as §1
Series [6] can be described thus: Positive allosteric modulator activity at GPR68 E160A mutant expressed in human HEK293T cells assessed as cAMP production in presence of H+ proton by Split-luciferase based luminescence counter analysis (reference value: 7.34+/-0.05). It is filed as cell-based. The settings on record: HEK-293T. The gist of the method:
as §1

Series [7] can be described thus: Positive allosteric modulator activity at GPR68 R189L mutant expressed in human HEK293T cells assessed as cAMP production in presence of H+ proton by Split-luciferase based luminescence counter analysis (reference value: 7.20+/-0.03). To be noted: HEK-293T. It is filed as cell-based. The gist of the method: as §1
Series [8] in a line: Positive allosteric modulator activity at GPR68 R189M mutant expressed in human HEK293T cells assessed as cAMP production in presence of H+ proton by Split-luciferase based luminescence counter analysis (reference value: 6.71+/-0.03). To be noted: HEK-293T. It is filed as cell-based. The procedure, abridged:
as §1

Series [9] in a line: Positive allosteric modulator activity at GPR68 H269F mutant expressed in human HEK293T cells assessed as cAMP production in presence of H+ proton by Split-luciferase based luminescence counter analysis (reference value: 5.75+/-0.03). It is filed as cell-based. To be noted: HEK-293T. The procedure, abridged:
as §1

Series [10] is described as follows: Binding affinity to GPR68 E160Q mutant expressed in human HEK293T cells assessed as cAMP production in presence of H+ proton by Split-luciferase based luminescence counter analysis. To be noted: condition central nervous system disease. The procedure, abridged:
as §1

Series [11] deals with G-protein coupled receptor 68 (Homo sapiens, UniProt Q15743). Kind of series: Positive allosteric modulator activity at GPR68 expressed in human HEK293T cells assessed as proton-mediated phosphatidylinositol hydrolysis on pH 8.4 at 10 uM incubated for 20 mins by TriLuxMicroBeta counter analysis. It is filed as functional, cell-based. To be noted: filed as positive allosteric modulator. The gist of the method: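 GPR68-transfected HEK293-T cells labeled overnight with 3H-inositol (1 μCi/well) in inositol-free DMEM with 5% dialyzed FBS. Treated for 20 min at pH 8.4 in HBSS with 10 mM HEPES, 10 mM MES and 20 mM LiCl, compound at 10 μM. Extracted with 50 mM ice-cold formic acid, 30 min at 4°C. Captured on YSi beads and counted (cpm/well). n=3. 4-parameter logistic fit.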
Sequence of G-protein coupled receptor 68 (Q15743 whole entry): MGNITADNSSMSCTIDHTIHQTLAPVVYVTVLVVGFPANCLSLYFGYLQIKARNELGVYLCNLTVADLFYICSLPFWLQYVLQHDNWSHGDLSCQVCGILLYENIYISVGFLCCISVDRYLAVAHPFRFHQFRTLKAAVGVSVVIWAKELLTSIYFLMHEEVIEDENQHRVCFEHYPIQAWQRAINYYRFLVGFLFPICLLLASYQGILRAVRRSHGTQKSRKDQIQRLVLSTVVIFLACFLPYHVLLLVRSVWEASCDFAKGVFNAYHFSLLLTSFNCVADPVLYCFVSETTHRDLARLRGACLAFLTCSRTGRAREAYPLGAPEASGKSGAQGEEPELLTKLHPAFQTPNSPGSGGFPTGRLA

The target of series [12] is 5-hydroxytryptamine receptor 2B (Homo sapiens, UniProt P41595). Briefly: Antagonist activity against 5-HT2B […] receptor (unknown origin) transfected in human HEK293T cells assessed as inhibition constant incubated for 15 mins by luminescence counter analysis. It is filed as functional, cell-based.
Sequence of 5-hydroxytryptamine receptor 2B (P41595 whole entry): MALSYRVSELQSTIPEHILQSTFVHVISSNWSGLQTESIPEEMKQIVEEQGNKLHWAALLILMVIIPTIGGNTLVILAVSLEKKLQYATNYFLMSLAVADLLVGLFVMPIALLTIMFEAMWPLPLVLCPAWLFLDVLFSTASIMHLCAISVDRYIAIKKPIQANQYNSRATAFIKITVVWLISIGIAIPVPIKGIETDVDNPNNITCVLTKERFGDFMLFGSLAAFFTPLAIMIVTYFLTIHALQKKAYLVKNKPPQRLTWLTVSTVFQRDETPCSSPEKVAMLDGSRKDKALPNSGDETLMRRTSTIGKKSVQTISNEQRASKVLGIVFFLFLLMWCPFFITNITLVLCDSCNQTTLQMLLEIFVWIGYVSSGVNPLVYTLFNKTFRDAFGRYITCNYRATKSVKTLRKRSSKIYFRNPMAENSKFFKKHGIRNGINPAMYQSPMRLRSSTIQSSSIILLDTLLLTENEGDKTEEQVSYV
For series [13], the target named is C-X-C chemokine receptor type 4 (Homo sapiens) (UniProt P61073). Kind of series: Antagonist activity against CXCR4 receptor (unknown origin) transfected in human HEK293T cells at 10 uM incubated for 15 mins in presence of AMD3100 by luminescence counter analysis. It is filed as functional, cell-based. The procedure, abridged:
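HEK293-T cells transiently transfected with CXCR4 and the GloSensor cAMP reporter, plated in DMEM with 1% dialyzed FBS. Test compound at 10 μM in 20 mM HEPES/HBSS, pH 7.4, 15 min at room temperature. Agonist mode: luciferin (4 mM final) plus 200 nM isoproterenol added, 20 min. Antagonist mode: compound 10 min, then reference agonist at EC80 for 10 min, then luciferin/isoproterenol. Luminescence read. CXCL12 (1 or 3 μM) is the agonist control and AMD3100 (10 μM) the antagonist control. n=2.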

A short description of series [14]: Toxicity in C57BL/6 mouse assessed as decreased contextual memory retrieval. To be noted: in vivo. The procedure, abridged:
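Fear conditioning in wild-type and GPR68 KO C57BL/6J congenic mice. Training was 8 min: 3 pairings of a 30-s, 90 dB, 5 kHz tone with a 2-s, 0.6 mA foot shock. Context freezing scored at 24 h over 5 min; cue test at 48 h over 6 min. Freezing defined as no movement for 0.5 s. Compound 10 mg/kg in 10% Tween 80 or saline, 30 min before training. n=6–8 per group. Two-way ANOVA with Bonferroni post-hoc test.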

Active and inactive are the calls of the source.

Sequence of C-X-C chemokine receptor type 4 (Homo sapiens) (P61073 whole entry): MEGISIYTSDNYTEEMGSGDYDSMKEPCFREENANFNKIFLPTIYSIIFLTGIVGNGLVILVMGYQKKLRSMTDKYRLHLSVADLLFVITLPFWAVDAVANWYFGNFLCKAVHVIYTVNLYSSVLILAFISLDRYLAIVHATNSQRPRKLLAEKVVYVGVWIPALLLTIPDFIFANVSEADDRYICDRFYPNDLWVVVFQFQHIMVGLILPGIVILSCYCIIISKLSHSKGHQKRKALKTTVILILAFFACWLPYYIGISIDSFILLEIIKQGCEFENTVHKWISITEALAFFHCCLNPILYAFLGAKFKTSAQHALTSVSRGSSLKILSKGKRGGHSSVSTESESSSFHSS

As for `Nc1nc(NCc2ccccc2)nc(-c2ccccc2CO)n1` [Ogerin], the EC50 – broadly, the concentration at which the effect is half-maximal – in series [1] is 151 nM; in series [2] it was 155 nM; in series [3] it was 145 nM; in series [6], 11.7 nM; in series [7], 43.7 nM; in series [8], 191 nM. In addition, the EC50 in series [9] is 398 nM. Also, the Emax (in general, the greatest response seen or fitted, relative to the assay's reference) in [4] stood at 42.6%; in series [5], 45.1%. Also, the pKb (as a rule, −log10 of the Kb, conventionally taken in molar units) in series [10] was 4.9. The outcome in series [11] was Active. Besides, in series [12], the Ki (usually the dissociation constant of the complex between target and ligand, obtained from inhibition or displacement) worked out at 736 nM. For the same molecule, the result in [13] was inactive. Moreover, the Activity result in [14] is “Toxic”.
